The source made the active and inactive calls. Unless noted, the rule behind the calls is not given here.
Key:
[1] = target: T1, G-protein coupled receptor 55 (Homo sapiens, UniProt Q9Y2T6); assay: Agonist activity at human GPR55 transfected in CHO cells at 10 uM after 90 mins by beta-arrestin translocation assay; assay type: cell-based
Outline: (§1)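 CHO cells stably expressing human GPR55 (β-galactosidase fragment complementation) were seeded at 20,000 cells/well in Opti-MEM with 2% FCS for 24 h at 37°C. Compound was diluted in PBS with 10% DMSO and 0.1% BSA, screened at 10 µM and incubated 90 min at 37°C. Galacton-Star/Emerald-II/lysis buffer (1:5:19) was added for 60 min at RT, then luminescence was read. Response is relative to 1 µM LPI (100%).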

[2] = target: T1, G-protein coupled receptor 55; assay: Antagonist activity at human GPR55 transfected in CHO cells assessed as inhibition of LPI-induced beta-arrestin recruitment incubated 60 mins prior to LPI addition by beta-arrestin translocation assay; assay type: cell-based
Outline: (§2)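 CHO cells stably expressing human GPR55 were seeded at 20,000 cells/well for 24 h at 37°C. Compound in PBS/10% DMSO/0.1% BSA was added 60 min before 1 µM LPI. Galacton-Star/Emerald-II/lysis buffer (pH 8) was applied for 60 min at RT, with luminescence read-out. Screening was at 10 µM (% inhibition). IC50 was measured where inhibition exceeded 60%. Three independent experiments in duplicate.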

[3] = target: T1, G-protein coupled receptor 55; assay: Antagonist activity at human GPR55 transfected in CHO cells assessed as inhibition of LPI-induced beta-arrestin recruitment incubated 60 mins prior to LPI addition by Gaddum method; assay type: cell-based
Outline: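 In the human GPR55 CHO β-arrestin luminescence assay, full LPI concentration-response curves were run without and with 3-4 antagonist concentrations. Antagonist was preincubated 1 h, then incubated with agonist […]. KB was estimated by the Gaddum method. Three independent experiments in duplicate.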

Cannabinoid receptor 2 [4] = target: T2, Cannabinoid receptor 2 (Homo sapiens, UniProt P34972); assay: Agonist activity at human CB2 receptor expressed in CHOK1 cells assessed as […] of forskolin-stimulated cAMP level at 10 uM; assay type: functional, cell-based; details: CHO-K1
T2 sequence (P34972 whole entry): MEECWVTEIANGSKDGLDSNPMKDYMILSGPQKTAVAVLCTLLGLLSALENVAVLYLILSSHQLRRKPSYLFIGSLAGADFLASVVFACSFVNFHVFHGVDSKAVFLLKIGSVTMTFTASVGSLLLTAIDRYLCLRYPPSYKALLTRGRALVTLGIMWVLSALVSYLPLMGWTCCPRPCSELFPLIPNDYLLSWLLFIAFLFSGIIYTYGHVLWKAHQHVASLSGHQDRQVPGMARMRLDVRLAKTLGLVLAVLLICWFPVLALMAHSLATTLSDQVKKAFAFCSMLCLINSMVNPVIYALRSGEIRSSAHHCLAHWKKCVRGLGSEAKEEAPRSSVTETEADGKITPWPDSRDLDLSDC

[5] = target: T3, N-arachidonyl glycine receptor (Homo sapiens, UniProt Q14330); assay: Antagonist activity at human GPR18 transfected in CHO cells assessed as delta9-THC-induced beta-arrestin recruitment incubated 60 mins prior to delta9-THC addition by beta-arrestin translocation assay; assay type: cell-based
T3 sequence (Q14330 whole entry): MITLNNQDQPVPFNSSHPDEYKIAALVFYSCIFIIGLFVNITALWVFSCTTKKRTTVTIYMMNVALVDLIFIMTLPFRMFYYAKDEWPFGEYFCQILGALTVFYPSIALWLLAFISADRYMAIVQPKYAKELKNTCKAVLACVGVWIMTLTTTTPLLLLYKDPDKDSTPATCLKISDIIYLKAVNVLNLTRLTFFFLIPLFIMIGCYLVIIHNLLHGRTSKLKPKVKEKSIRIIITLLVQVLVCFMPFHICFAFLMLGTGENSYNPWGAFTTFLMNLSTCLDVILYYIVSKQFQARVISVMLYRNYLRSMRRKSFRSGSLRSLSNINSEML
Outline: (§3)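 CHO cells stably expressing human GPR18 were seeded at 20,000 cells/well for 24 h at 37°C. Compound in PBS/10% DMSO/0.1% BSA was added 60 min before the GPR18 agonist 3 at 10 µM. The supplier's detection reagent was used, and luminescence was read after 60 min at RT. Screening was at 10 µM (% inhibition); IC50 from concentration-inhibition curves. Three independent experiments in duplicate.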

[6] = target: T4, N-arachidonyl glycine receptor (Homo sapiens) (UniProt Q14330); assay: Antagonist activity at human GPR18 transfected in CHO cells assessed as delta9-THC-induced beta-arrestin recruitment at 10 uM incubated 60 mins prior to delta9-THC addition by beta-arrestin translocation assay; assay type: cell-based; parameters: scale not given: the % may be the effect or the level left; outline: as §3
T4 sequence (whole entry): T3 sequence (Q14330 whole entry)

Cannabinoid receptor 1 [7] = target: T5, Cannabinoid receptor 1 (Homo sapiens, UniProt P21554); assay: Displacement of [3H]-CP55,940 from human CB1 receptor transfected in CHOK1 cells; assay type: cell-based, CHO-K1
T5 sequence (P21554 whole entry): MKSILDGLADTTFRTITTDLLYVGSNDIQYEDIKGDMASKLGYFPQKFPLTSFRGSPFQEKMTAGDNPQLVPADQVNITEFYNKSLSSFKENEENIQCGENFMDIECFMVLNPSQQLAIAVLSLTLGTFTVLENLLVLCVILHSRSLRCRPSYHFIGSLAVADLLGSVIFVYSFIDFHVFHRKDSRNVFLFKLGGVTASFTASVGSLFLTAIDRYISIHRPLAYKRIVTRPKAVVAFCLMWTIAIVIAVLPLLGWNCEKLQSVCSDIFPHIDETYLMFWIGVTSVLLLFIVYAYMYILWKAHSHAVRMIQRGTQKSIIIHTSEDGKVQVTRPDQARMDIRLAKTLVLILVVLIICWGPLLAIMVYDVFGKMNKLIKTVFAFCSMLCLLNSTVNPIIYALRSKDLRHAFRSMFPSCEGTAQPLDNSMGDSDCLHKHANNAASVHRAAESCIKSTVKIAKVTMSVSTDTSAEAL

Cannabinoid receptor 1 [8] = target: T5, Cannabinoid receptor 1; assay: Displacement of [3H]-CP55,940 from human CB1 receptor transfected in CHOK1 cells at 10 uM; assay type: cell-based; details: CHO-K1
Outline: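 Human CB1 from membrane preparations of stably transfected CHO cells, 25 µg protein per vial. Competition with [3H]CP55,940 at 0.1 nM final, with test compound at 10 µM, read as % inhibition of radioligand binding. Final DMSO 2.5%. Three independent experiments in duplicate.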

Cannabinoid receptor 2 [9] = target: T2, Cannabinoid receptor 2; assay: Displacement of [3H]-CP55,940 from human CB2 receptor transfected in CHOK1 cells at 10 uM; assay type: cell-based; details: CHO-K1
Outline: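 Competition binding used membranes from CHO cells stably expressing human CB2 (1 µg protein per vial) and [3H]CP55,940 at 0.1 nM final. Compound stocks were in DMSO (2.5% final). Compound was tested at 10 µM as % inhibition of radioligand binding. Three independent experiments in duplicate.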

Cannabinoid receptor 2 [10] = target: T2, Cannabinoid receptor 2; assay: Displacement of [3H]-CP55,940 from human CB2 receptor transfected in CHOK1 cells; assay type: cell-based, CHO-K1
Outline: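 CHO cells stably expressing human CB2 supplied the membranes, 1 µg protein per vial. Compounds were screened at 10 µM, and full competition curves were run where inhibition was about 50% or more. Three independent experiments in duplicate.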

[11] = target: T1, G-protein coupled receptor 55; assay: Antagonist activity at human GPR55 transfected in CHO cells assessed as inhibition of LPI-induced beta-arrestin recruitment at 10 uM incubated 60 mins prior to LPI addition by beta-arrestin translocation assay; assay type: cell-based; parameters: scale not given: the % may be the effect or the level left; outline: as §2
[12] = target: T1, G-protein coupled receptor 55; assay: Antagonist activity at human GPR55 expressed in HEK293 cells assessed as inhibition of LPI-induced beta-arrestin recruitment incubated 60 mins prior to LPI addition by beta-arrestin translocation assay; assay type: cell-based; parameters: scale not given: the % may be the effect or the level left
Cannabinoid receptor 1 [13] = target: T5, Cannabinoid receptor 1; assay: Antagonist activity at human CB1 receptor expressed in CHOK1 cells assessed as inhibition of forskolin-stimulated cAMP level at 10 uM; assay type: functional, cell-based; details: CHO-K1
Cannabinoid receptor 2 [14] = target: T2, Cannabinoid receptor 2; assay: Antagonist activity at human CB2 receptor expressed in CHOK1 cells assessed as inhibition of forskolin-stimulated cAMP level at 10 uM; assay type: functional, cell-based; details: CHO-K1
[15] = target: T1, G-protein coupled receptor 55; assay: Agonist activity at human GPR55 transfected in CHO cells after 90 mins by beta-arrestin translocation assay relative to LPI; assay type: cell-based; outline: as §1
Cannabinoid receptor 1 [16] = target: T5, Cannabinoid receptor 1; assay: Agonist activity at human CB1 receptor expressed in CHOK1 cells assessed as […] of forskolin-stimulated cAMP level at 10 uM; assay type: functional, cell-based; details: CHO-K1

T1 sequence (Q9Y2T6 whole entry, the tested form may be a part): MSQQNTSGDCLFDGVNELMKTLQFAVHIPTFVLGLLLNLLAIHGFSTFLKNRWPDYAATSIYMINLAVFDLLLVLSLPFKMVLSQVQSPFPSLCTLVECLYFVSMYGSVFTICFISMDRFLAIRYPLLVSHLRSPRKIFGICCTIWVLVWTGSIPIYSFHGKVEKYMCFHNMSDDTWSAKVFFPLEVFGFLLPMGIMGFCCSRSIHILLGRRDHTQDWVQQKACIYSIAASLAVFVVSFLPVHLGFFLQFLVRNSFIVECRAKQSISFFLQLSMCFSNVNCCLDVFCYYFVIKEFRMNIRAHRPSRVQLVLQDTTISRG

SMILES	Activity [1]	IC50 [2] [µM]	Activity (Cannabinoid receptor 2 [4])	IC50 [5] [µM]	Activity [6] [%]	also measured
CCCCCCCC(C)(C)c1cc(O)c2cc(Cc3ccccc3O)c(=O)oc2c1	inactive	0.113	Active	12.5	–	inhibition [2]: Dose-dependent effect; Kb [3]: 0.561 µM
Cc1cc2c(C(C)C)ccc(C)c2oc1=O	inactive	3.45	–	> 10	11	Ki (Cannabinoid receptor 1 [7]): > 10 µM; Activity (Cannabinoid receptor 1 [8]): 26%; Activity (Cannabinoid receptor 2 [9]): 0%; Ki (Cannabinoid receptor 2 [10]): > 10 µM
CCCCCCCC(C)(C)c1cc(OC)c2cc(Cc3ccccc3OC)c(=O)oc2c1	inactive	> 10	–	> 10	33	Activity [11]: 31%; Activity (Cannabinoid receptor 1 [8]): 51%; Activity (Cannabinoid receptor 2 [9]): 47%
CCCc1cc(O)c2c(c1)OC(C)(C)[C@@H]1CCC(C)=C[C@@H]21	–	–	–	–	–	Activity [12]: 50%
Cc1ccc(C(C)C)c2cc(Cc3ccccc3O)c(=O)oc12	inactive	1.77	–	> 10	32	Activity (Cannabinoid receptor 1 [8]): 31%; Activity (Cannabinoid receptor 2 [9]): 24%
CCCCCc1cc(O)c2cc(Cc3cccc(O)c3)c(=O)oc2c1	inactive	10.6	–	> 10	27	inhibition (Cannabinoid receptor 1 [13]): Active; inhibition (Cannabinoid receptor 2 [14]): Active
CCCCC/C=C\C/C=C\C/C=C\C/C=C\CCCC(=O)O[C@H](CO)COP(=O)(O)O[C@@H]1[C@H](O)[C@H](O)[C@@H](O)[C@H](O)[C@H]1O	–	–	–	–	–	EC50 [15]: 1 µM
CCCCCc1cc(OC)c2cc(Cc3ccc(Br)cc3)c(=O)oc2c1	inactive	3.76	–	> 10	30	inhibition (Cannabinoid receptor 1 [13]): Active; Ki (Cannabinoid receptor 1 [7]): 10.2 µM; inhibition (Cannabinoid receptor 2 [14]): Active; Ki (Cannabinoid receptor 2 [10]): 0.578 µM
Cc1ccc(C(C)C)c2cc(Cc3ccccc3)c(=O)oc12	inactive	5.33	–	> 10	12	Ki (Cannabinoid receptor 1 [7]): > 10 µM; Activity (Cannabinoid receptor 1 [8]): 24%; Activity (Cannabinoid receptor 2 [9]): 24%; Ki (Cannabinoid receptor 2 [10]): > 10 µM
CCCCCCC(C)(C)c1cc(O)c2cc(Cc3ccccc3O)c(=O)oc2c1	inactive	0.261	Active	15.9	–	–
CCCCCc1cc(OC)c2cc(Cc3cccc(OC)c3)c(=O)oc2c1	inactive	3.23	Active	> 10	33	Kb ([2]; read-out: pA2 (converted)): 7.94 pM; Kb [3]: 16.5 µM; Activity (Cannabinoid receptor 1 [16]): Active
CCCCC1(c2cc(O)c3cc(Cc4ccccc4O)c(=O)oc3c2)CCCCC1	inactive	0.961	Active	≥ 10	59	–
CCCCC1(c2cc(OC)c3cc(Cc4ccccc4OC)c(=O)oc3c2)CCCCC1	inactive	> 10	–	> 10	33	Ki (Cannabinoid receptor 1 [7]): ≥ 10 µM; Activity [11]: 44%; Activity (Cannabinoid receptor 1 [8]): 42%; Activity (Cannabinoid receptor 2 [9]): 45%; Ki (Cannabinoid receptor 2 [10]): ≥ 10 µM
CCCCCc1cc(OC)c2cc(Cc3ccccc3OC)c(=O)oc2c1	inactive	6.35	Active	> 10	20	Activity (Cannabinoid receptor 1 [16]): Active
CCCCCCC(C)(C)c1cc(O)c2cc(Cc3ccccc3)c(=O)oc2c1	inactive	0.358	Active	8.1	–	Activity (Cannabinoid receptor 1 [16]): Active
CCCCCc1cc(OC)c2cc(Cc3ccccc3C)c(=O)oc2c1	inactive	5.08	Active	> 10	34	inhibition (Cannabinoid receptor 1 [13]): Active
CCCCC1(c2cc(O)c3cc(Cc4ccccc4O)c(=O)oc3c2)CCCC1	inactive	0.854	Active	–	57	–
C=C(C)[C@@H]1CCC(C)=C[C@H]1c1c(O)cc(CCC)cc1O	–	–	–	–	–	Activity [12]: 56%
CCCCCc1cc(OC)c2cc(Cc3ccc(Cl)cc3)c(=O)oc2c1	inactive	3.29	Active	10	50	inhibition (Cannabinoid receptor 1 [13]): Active; Ki (Cannabinoid receptor 1 [7]): 0.613 µM; Ki (Cannabinoid receptor 2 [10]): 0.578 µM
